According to ChEMBL document CHEMBL2177045, “Chemical subtleties in small-molecule modulation of peptide receptor function: the case of CXCR3 biaryl-type ligands” (J Med Chem, 2012):
Activity calls are given as the source filed them. No cut-off for these calls is given here.

Experiments:
[1] = biological target: T1, C-X-C chemokine receptor type 3 (Homo sapiens, UniProt P49682); experiment: Displacement of [125I]CXCL10 from CXCR3 expressed in HEK293 cells; format: cell-based
T1 sequence (P49682 whole entry): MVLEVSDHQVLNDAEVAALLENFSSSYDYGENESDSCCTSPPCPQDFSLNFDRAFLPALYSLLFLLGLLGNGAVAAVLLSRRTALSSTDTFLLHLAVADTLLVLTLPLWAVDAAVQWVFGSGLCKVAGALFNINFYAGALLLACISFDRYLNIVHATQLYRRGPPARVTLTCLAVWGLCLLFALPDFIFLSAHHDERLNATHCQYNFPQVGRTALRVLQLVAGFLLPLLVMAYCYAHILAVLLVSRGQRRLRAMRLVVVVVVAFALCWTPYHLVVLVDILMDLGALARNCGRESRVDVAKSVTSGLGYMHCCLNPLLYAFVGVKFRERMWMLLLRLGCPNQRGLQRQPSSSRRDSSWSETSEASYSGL
Method in brief: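 Competition binding against [125I]CXCL10 using membranes from HEK293 cells stably expressing CXCR3. Affinities reported as pKi; mean ± SEM of at least three independent experiments.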

[2] = biological target: T2, C-X-C chemokine receptor type 3 (Homo sapiens) (UniProt P49682); experiment: Agonist activity at CXCR3 expressed in HEK293 cells by [35S]GTPgamma binding assay relative to CXCL11; format: functional, cell-based
T2 sequence (whole entry): T1 sequence (P49682 whole entry)
Method in brief: (§1)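 Membranes (5 μg/well) from HEK293 cells stably expressing CXCR3, incubated with CXCL11 or ligands. Buffer 50 mM HEPES, 10 mM MgCl2, 100 mM NaCl, pH 7.2, with 3 μM GDP and 300 pM [35S]GTPγS, 1 h at room temperature. Filtered on GF/B, incorporated label counted. Response normalized to CXCL11 (α = 1) to give relative efficacy; mean ± SEM of ≥3 independent experiments.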

[3] = biological target: T2, C-X-C chemokine receptor type 3 (Homo sapiens); experiment: Agonist activity at CXCR3 expressed in HEK293 cells by CRE-luciferase reporter gene assay; format: functional, cell-based
Method in brief: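 HEK293 cells stably expressing CXCR3, transfected with a CRE-luciferase reporter plasmid. Medium swapped for serum-free medium with 0.05% BSA plus ligands for 5 h. Then replaced by luciferin substrate solution (Tris-phosphate pH 7.8, glycerol, Triton X-100, DTT, MgCl2, 825 μM ATP, beetle luciferin) and luminescence read.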

[4] = biological target: T1, C-X-C chemokine receptor type 3; experiment: Agonist activity at CXCR3 expressed in HEK293 cells by [35S]GTPgamma binding assay; format: functional, cell-based; method in brief: as §1
[5] = biological target: T2, C-X-C chemokine receptor type 3 (Homo sapiens); experiment: Agonist activity at CXCR3 expressed in HEK293 cells in presence of CXCR3 antagonist (R)-N-(1-(3-(4-ethoxyphenyl)-4-oxo-3,4-dihydropyrido[2,3-d]pyrimidin-2-yl)ethyl)-2-(4-fluoro-3-(trifluoromethyl)phenyl)-N-(pyridin-3-ylmethyl)acetamide by [35S]GTPgamma binding assay; format: functional, cell-based
Method in brief: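 [35S]GTPγS incorporation on membranes (5 μg/well) of HEK293 cells stably expressing CXCR3. Buffer 50 mM HEPES, 10 mM MgCl2, 100 mM NaCl, pH 7.2, 3 μM GDP, 300 pM [35S]GTPγS, 1 h at room temperature. In antagonist mode, antagonist added 30 min before [35S]GTPγS. Read by filtration and counting.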

| SMILES | Ki [1] | Ratio [2] | Activity [3] | EC50 [4] | Activity [5] |
| --- | --- | --- | --- | --- | --- |
| CC1(C)[C@H]2CC=C(C[N+](C)(C)Cc3ccc(-c4ccccc4)c(Cl)c3)[C@@H]1C2 | 631 nM | 0.06 | – | – | – |
| CC1(C)[C@H]2CC=C(C[N+](C)(C)Cc3ccc(-c4cccc(Cl)c4)cc3)[C@@H]1C2 | 251 nM | 0.05 | inactive | – | – |
| CC1(C)[C@H]2CC(C[N+](C)(C)Cc3ccc(-c4cccc(Cl)c4)cc3)=C[C@@H]1C2 | 501 nM | 0.07 | – | – | – |
| CC1(C)[C@H]2CC=C(C[N+](C)(C)Cc3ccc(-c4cccc(Cl)c4)c(Cl)c3)[C@@H]1C2 | 501 nM | 0.03 | – | – | – |
| CC1(C)[C@H]2CC=C(C[N+](C)(C)Cc3ccc(-c4ccccc4Br)cc3)[C@@H]1C2 | 63.1 nM | 0.95 | – | 794 nM | – |
| CC1(C)[C@H]2CC=C(C[N+](C)(C)Cc3ccc(-c4ccccc4Cl)c(Cl)c3)[C@@H]1C2 | 200 nM | 0.3 | – | 794 nM | – |
| NCCCC[C@H](NC(=O)[C@@H]1Cc2ccccc2CN1C(=O)CCC(=O)c1ccccc1)C(=O)NCC(c1ccccc1)c1ccccc1 | 39.8 nM | 0.96 | – | – | – |
| Cc1cccc(C)c1-c1ccc(C[N+](C)(C)CC2=CC[C@H]3C[C@@H]2C3(C)C)cc1 | 1000 nM | 0.19 | – | 7940 nM | – |
| CC1(C)[C@H]2CC=C(C[N+](C)(C)Cc3ccccc3)[C@@H]1C2 | 2510 nM | 0.04 | – | – | – |
| CC1(C)[C@H]2CC=C(C[N+](C)(C)Cc3ccc(-c4ccccc4I)cc3)[C@@H]1C2 | 63.1 nM | 0.99 | Active | 1000 nM | inactive |
| CC1(C)[C@H]2CC=C(C[N+](C)(C)Cc3ccc(-c4cccc(Cl)c4Cl)cc3)[C@@H]1C2 | 398 nM | 0.31 | – | 631 nM | – |
| CC1(C)[C@H]2CC=C(C[N+](C)(C)Cc3ccc(Cl)cc3)[C@@H]1C2 | – | 0.02 | – | – | – |
| CC1(C)[C@H]2CC=C(C[N+](C)(C)Cc3ccc4c(c3)Cc3ccccc3-4)[C@@H]1C2 | 398 nM | 0.03 | – | – | – |
| CC1(C)[C@H]2CC=C(C[N+](C)(C)Cc3ccc(-c4ccccc4O)cc3)[C@@H]1C2 | 2000 nM | 0.07 | – | – | – |
| CC1(C)[C@H]2CC[C@@H](C[N+](C)(C)Cc3ccc(-c4cccc(Cl)c4)cc3)[C@@H]1C2 | 501 nM | 0.07 | – | – | – |
| COc1ccccc1-c1ccc(C[N+](C)(C)CC2=CC[C@H]3C[C@@H]2C3(C)C)cc1 | 158 nM | 0.36 | – | 12600 nM | – |
| CC1(C)[C@H]2CC=C(C[N+](C)(C)Cc3ccc(-c4ccccc4F)cc3)[C@@H]1C2 | 501 nM | 0.2 | – | 1260 nM | – |
| CC1(C)[C@@H]2CC=C(C[N+](C)(C)Cc3ccc(-c4cccc(Cl)c4)cc3)[C@H]1C2 | 316 nM | 0.05 | – | – | – |
| CC1(C)[C@@H]2CC=C(C[N+](C)(C)Cc3ccc(-c4ccccc4I)cc3)[C@H]1C2 | 50.1 nM | 0.98 | – | 631 nM | – |
| Cc1ccccc1-c1ccc(C[N+](C)(C)CC2=CC[C@H]3C[C@@H]2C3(C)C)cc1 | 158 nM | 0.2 | – | 1260 nM | – |
| CC1(C)[C@H]2CC=C(C[N+](C)(C)Cc3ccc(-c4cc(Cl)ccc4Cl)cc3)[C@@H]1C2 | 251 nM | 0.64 | Active | 5010 nM | – |
| CC1(C)[C@H]2CC[C@@H](C[N+](C)(C)Cc3ccc(-c4ccccc4I)cc3)[C@@H]1C2 | 100 nM | 0.83 | – | 1260 nM | – |
| CC1(C)[C@H]2CC=C(C[N+](C)(C)Cc3ccc(-c4ccccc4Cl)cc3)[C@@H]1C2 | 100 nM | 0.73 | – | 1580 nM | inactive |
| CC1(C)[C@H]2CC=C(C[N+](C)(C)Cc3ccc(-c4ccccc4)cc3)[C@@H]1C2 | 631 nM | 0.11 | – | – | – |
| CC1(C)[C@H]2CC=C(C[N+](C)(C)Cc3ccc(-c4c(Cl)cccc4Cl)cc3)[C@@H]1C2 | 398 nM | 0.42 | – | 2000 nM | – |
| CC1(C)[C@H]2CC=C(C[N+](C)(C)Cc3ccc(-c4cccc(Br)c4)cc3)[C@@H]1C2 | 200 nM | 0.08 | – | – | – |
| CCOc1ccc(-n2c([C@@H](C)N(Cc3cccnc3)C(=O)Cc3ccc(F)c(C(F)(F)F)c3)nc3ncccc3c2=O)cc1 | 10 nM | 0 | – | – | – |
| CC1(C)[C@H]2CC(C[N+](C)(C)Cc3ccc(-c4ccccc4I)cc3)=C[C@@H]1C2 | 200 nM | 1.05 | – | 1580 nM | – |
